Molecules are shown by their SMILES. pKi: −log10 of the molar value.

Drawing on ChEMBL document CHEMBL1133648, “Synthesis, stability, antiviral activity, and protease-bound structures of substrate-mimicking constrained macrocyclic inhibitors of HIV-1 protease” (J Med Chem, 2000), this text covers CC10, IC90 and Ki for five compounds.

The subject of test [1] is MT2. Briefly: Concentration required for causing death in 10% or less of cells in the absence of virus on MT2 cells infected with HIV-1 strain 237288. It counts as functional, Homo sapiens. The method in brief: (§1)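 Cytotoxicity controls run alongside the Melbourne antiviral test: uninfected MT2 cells at 5 × 10⁴ per well in RF10, or PBMCs at 3.75 × 10⁵ per well in RF10/IL-2, exposed to duplicate drug dilutions made from a 20 mM stock in 60% v/v ethanol. Incubated 6–7 days at 37 °C, 5% CO₂, then viable cells counted by trypan blue exclusion. CC₁₀ is the highest concentration keeping counts ≥90% of the cell-only control.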

In test [2] the test system is Human immunodeficiency virus 1. As to the kind of experiment: Concentration required for causing death in 10% or less of cells in the absence of virus in PBMC cells infected with HIV-1 237288 strain. It is filed as functional. The method in brief:
as §1

Test [3] has as its target Human immunodeficiency virus type 1 protease (Human immunodeficiency virus 1) (UniProt Q72874). Briefly: Inhibition of virion associated RT activity (90% decrease) relative to untreated, infected control on MT2 cells infected with HIV-1 237288 strain. It is filed as cell-based. In short, it runs like this: (§2)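 Drug dilutions, from a 20 mM stock in 60% v/v ethanol, added in duplicate to MT2 cells (5 × 10⁴ in RF10) or PBMCs (3.75 × 10⁵ in RF10/IL-2). Virus added immediately after: HIV-1 #237288 or HIV-2 ROD, 200 TCID₅₀ for MT2 or 300 TCID₅₀ for PBMC. After 6–7 days at 37 °C, supernatant virus precipitated with PEG and virion RT counted by scintillation, as % of virus-only control. IC₅₀ and IC₉₀ are the concentrations giving 50% and 90% reduction.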

Test [4] concerns MT2. As to the kind of experiment: Concentration of compound causing death in 10% or less of cells in the absence of virus in MT2 cells infected with HIV-2 strain (ROD). It is filed as functional, Homo sapiens. The method in brief:
as §1

The target of test [5] is Human immunodeficiency virus type 1 protease (Human immunodeficiency virus 1) (UniProt Q72874). Briefly: Inhibition of virion associated RT activity relative to untreated, infected control in PBMC cells infected with HIV-1 237288 strain. It counts as cell-based. In short, it runs like this: as §2
The subject of test [6] is MT2. Briefly: Concentration which causing death in 10% or less of cells in the absence of virus in MT2 cells infected with HIV-1 strain 237288. In short, it runs like this: as §1
Test [7] addresses Human immunodeficiency virus type 1 protease (Human immunodeficiency virus 1) (UniProt Q72874). The conditions noted are these: MT2.
Test [8] deals with MT2. Briefly: (§3) Concentration required for causing death in 10% or less of cells in the absence of virus in MT2 cells infected with HIV-1 237288 strain. It is filed as functional, Homo sapiens. The method in brief: as §1
Test [9] has as its target Human immunodeficiency virus type 1 protease (Human immunodeficiency virus 1) (UniProt Q72874). To be noted: PBMC.
Test [10] has as its system MT2. The test is described as §3. It counts as functional, Human immunodeficiency virus 1. In short, it runs like this:
as §1

Test [11] concerns the target Human immunodeficiency virus type 1 protease (Human immunodeficiency virus 1, UniProt Q72874). Briefly: Inhibitory constant against HIV-1 protease.

For orientation: IC90 means the concentration needed for an effect of 90%. A low value points to an effect from little substance. Turning to `CCC(C)[C@@H]1NC(=O)[C@@H](NC[C@@H](O)C[C@@H](Cc2ccccc2)C(=O)N[C@H]2c3ccccc3C[C@H]2O)Cc2ccc(cc2)OCCCCCNC1=O` (stereo not given in full), the CC10 is 30000 nM in the test with MT2 [1], 50000 nM in [2] and 30000 nM in the test with MT2 [4]. The IC90 was determined as 100 nM in [3] and 220 nM in test [5].

`CC(C)CN(C[C@@H](O)[C@H](Cc1ccccc1)NC(=O)O[C@H]1CCOC1)S(=O)(=O)c1ccc(N)cc1` had a CC10 in the test on MT2 [6] of 10000 nM.

For `CC(C)CCN(C[C@@H](O)[C@@H]1Cc2ccc(cc2)OCCCCCC(=O)N[C@@H](C(C)C)C(=O)N1)S(=O)(=O)c1ccc(N)cc1`, the IC90 in test [7] was 220 nM; in test [9], 880 nM. Moreover, the CC10 in test [2] was 50000 nM; in the test with MT2 [4], 10000 nM; with MT2 [8], 10000 nM.

As for `CC(C)(C)NC(=O)[C@@H]1CN(Cc2cccnc2)CCN1C[C@@H](O)C[C@@H](Cc1ccccc1)C(=O)N[C@H]1c2ccccc2C[C@H]1O.O`, the CC10 (in the test on MT2 [10]; in test [2]) was 10000 nM in each case. This compound also registered an IC90 in test [7] of 93 nM.

The pKi is −log10 of the Ki, conventionally taken in molar units. Lower therefore signals a high Ki. In test [11], `CC[C@@H](C)[C@@H]1NC(=O)[C@@H](NC[C@@H](O)[C@H](Cc2ccccc2)NC(=O)[C@@H](NC(=O)c2ccc3ccccc3n2)C(C)C)Cc2ccc(cc2)OCCCNC1=O` showed a pKi of 9.52.
